Measurements published in ChEMBL document CHEMBL1128569, “N-acyl-2-substituted-1,3-thiazolidines, a new class of non-narcotic antitussive agents: studies leading to the discovery of ethyl 2-[(2-methoxyphenoxy)methyl]-beta-oxothiazolidine-3-propanoate” (J Med Chem, 1995).

Assays:
[1] = Acute toxicity was determined in mice upon peroral administration; assay type: organism-based; details: mouse, in vivo, po
Outline: (§1)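 Swiss mice of both sexes, groups of six, dosed by gavage at several doses up to 1000 mg/kg. Compound dissolved in water or suspended in 0.5% carboxymethyl cellulose, 10 mL/kg. Deaths recorded over 1-7 days. LD50 obtained by logit transformation.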

Cavia porcellus [2] = test: Antitussive activity by inhibition of irritant citric acid aerosol-induced coughing in guinea pig upon oral administration.; assay type: functional
Outline: (§2)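 Male guinea pigs (350-400 g) exposed in a box to 7.5% citric acid aerosol for 5 min, and coughs counted as the basal value. Next day, after overnight fasting, animals (6-8/dose) were gavaged with compound in water or 0.5% methyl cellulose (2 mL/kg) 1 h before re-exposure. Activity is the reduction in coughs versus the basal count. ED50 is the dose giving 50% reduction (Cochran and Snedecor).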

Cavia porcellus [3] = test: Antitussive activity was evaluated by inhibition of irritant citric acid aerosol-induced coughing in guinea pig upon oral administration at 30 mg/kg dose; assay type: functional; outline: as §2
Cavia porcellus [4] = test: Inhibition of irritant electrically-induced coughing in guinea pig trachea following p.o. administration.; assay type: functional; details: po
Outline: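 Guinea pigs under ketamine (10 mg/kg im) and xylazine (3 mg/kg im) anaesthesia, with an electrode wrapped around the trachea about 1.5 cm above the bifurcation and an indifferent electrode on the dorsal skin. Coughs during stimulation counted as the basal value. Groups of 6-8/dose were gavaged with compound in water or 0.5% methyl cellulose (2 mL/kg). Activity is the cough reduction versus basal. ED50 is the dose giving 50% reduction.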

[5] = Lethality in mice following p.o. administration.; assay type: ADME, organism-based; details: mouse, in vivo, po; outline: as §1
Cavia porcellus [6] = test: Antitussive activity was evaluated by inhibition of irritant aerosol-induced coughing by (po) administration of 30 mg/kg in guinea pig; assay type: functional; outline: as §2

Structure (SMILES) | LD50 [1] | ED50 (Cavia porcellus [2]) | ED50 (Cavia porcellus [4]) | also measured
COc1ccccc1OCC1SCCN1C(=O)Cn1ccnc1 (stereo not drawn) | 966 mg/kg | 50 mg/kg | – | –
CCOCCOCC(=O)N1CCSC1COc1ccccc1OC (stereo not drawn) | 916 mg/kg | – | – | inhibition in vivo at 30 mg/kg (Cavia porcellus [3]): < 20%
COc1ccccc1OCC1SCCN1C(=O)CC(C)=O (stereo not drawn) | > 1000 mg/kg | 30 mg/kg | 26 mg/kg | –
COc1ccccc1OCC1SCCN1C(=O)CNC(C)=O (stereo not drawn) | > 1000 mg/kg | 40 mg/kg | – | –
COc1ccccc1OCC1SCCN1C(=O)CC(=O)N1CCN(Cc2ccccc2)CC1.Cl (stereo not drawn) | 681 mg/kg | 41 mg/kg | – | –
CCCC(=O)CC(=O)N1CCSC1COc1ccccc1OC (stereo not drawn) | – | 42 mg/kg | – | –
COc1ccccc1OCC1SCCN1C(=O)C(C)(C)C (stereo not drawn) | > 1000 mg/kg | – | 24 mg/kg | –
OCC(O)CN1CCN(c2ccccc2)CC1 (stereo not drawn) [DROPROPIZINE] | – | 144 mg/kg | 32 mg/kg | –
O=C(Cn1ccnc1)N1CCSC1COc1ccccc1O (stereo not drawn) | – | – | 27 mg/kg | –
COc1ccccc1SCC1SCCN1C(=O)Cn1ccnc1 (stereo not drawn) | 958 mg/kg | – | – | inhibition in vivo at 30 mg/kg (Cavia porcellus [3]): < 20%
CCOC(=O)CC(=O)N1CCSC1COc1ccccc1O (stereo not drawn) | > 1000 mg/kg | 20 mg/kg | – | –
COc1ccccc1OCC1SCCN1C(=O)CC(=O)NCc1ccncc1.Cl (stereo not drawn) | 707 mg/kg | 23 mg/kg | 13 mg/kg | –
COc1ccccc1OCC1SCCN1C(=O)CSC(=O)c1cc(OC)c(OC)c(OC)c1 (stereo not drawn) | – | – | – | LD50 [5]: > 1000 mg/kg; inhibition in vivo at 30 mg/kg (Cavia porcellus [6]): < 20%
Oc1ccccc1OCC1NCCS1 (stereo not drawn) | > 1000 mg/kg | – | – | –
COc1ccccc1OCC1SCCN1C(=O)CC(=O)N1CCN(C(c2ccccc2)c2ccccc2)CC1 (stereo not drawn) | > 1000 mg/kg | 66 mg/kg | 44 mg/kg | –
CC(=O)SCC(=O)Oc1ccccc1OCC1SCCN1C(=O)CSC(C)=O (stereo not drawn) | – | – | – | LD50 [5]: > 1000 mg/kg; inhibition in vivo at 30 mg/kg (Cavia porcellus [6]): < 20%
COc1ccccc1OCC1SCCN1C(=O)C(C)SC(C)=O (stereo not drawn) | – | – | – | LD50 [5]: > 1000 mg/kg; inhibition in vivo at 30 mg/kg (Cavia porcellus [6]): < 20%
COc1ccccc1OCC1SCCN1C(=O)CC(=O)N1CCN(C(c2ccc(F)cc2)c2ccc(F)cc2)CC1 (stereo not drawn) | > 1000 mg/kg | 26 mg/kg | 32 mg/kg | –
COc1ccccc1SCC1SCCN1C(=O)CN1CCN(C)CC1 (stereo not drawn) | – | – | – | inhibition in vivo at 30 mg/kg (Cavia porcellus [3]): < 20%
O=C(O)CC(=O)N1CCSC1COc1ccccc1O (stereo not drawn) | 1000 mg/kg | 25 mg/kg | – | –
CSCC(=O)N1CCSC1COc1ccccc1O (stereo not drawn) | > 1000 mg/kg | – | 28 mg/kg | –
CCOC(=O)C(C)(C)C(=O)N1CCSC1COc1ccccc1OC (stereo not drawn) | > 1000 mg/kg | 61 mg/kg | 48 mg/kg | –
CCOC(=O)CC(=O)N1CC[S+]([O-])C1COc1ccccc1OC (stereo not drawn) | > 1000 mg/kg | 27 mg/kg | 28 mg/kg | –
COc1ccccc1OCC1N(C(=O)CC(=O)O)CC[S+]1[O-] (stereo not drawn) | > 1000 mg/kg | 20 mg/kg | – | –
CCOC(=O)[C@@H]1CSC(COc2ccccc2OC)N1 (stereo partly drawn) | 757 mg/kg | – | – | inhibition in vivo at 30 mg/kg (Cavia porcellus [3]): < 20%
COc1ccccc1OCC1SCCN1C(=O)CN.Cl (stereo not drawn) | 585 mg/kg | 57 mg/kg | – | –
COc1ccc(OCC2SCCN2C(=O)Cn2ccnc2)cc1 (stereo not drawn) | > 1000 mg/kg | 48 mg/kg | – | –

Structure (SMILES) | LD50 [1] | ED50 (Cavia porcellus [2]) | ED50 (Cavia porcellus [4]) | also measured
COC(=O)c1ccc(OCC2SCCN2C(=O)Cn2ccnc2)cc1 (stereo not drawn) | > 1000 mg/kg | 62 mg/kg | – | –
CCC(=O)SCC(=O)N1CCSC1COc1ccccc1OC (stereo not drawn) | – | – | – | inhibition in vivo at 30 mg/kg (Cavia porcellus [6]): < 20%
CC(=O)SCC(=O)Oc1ccccc1CCC1SCCN1C(=O)CSC(C)=O (stereo not drawn) | – | – | – | LD50 [5]: > 1000 mg/kg; inhibition in vivo at 30 mg/kg (Cavia porcellus [6]): < 20%
COc1ccccc1OCC1SCCN1C(=O)CSC (stereo not drawn) | – | – | 21 mg/kg | –
CCOC(=O)[C@@H]1CSC(COc2ccccc2OC)N1C(=O)CSC(C)=O (stereo partly drawn) | – | – | – | LD50 [5]: 672 mg/kg; inhibition in vivo at 30 mg/kg (Cavia porcellus [6]): < 20%
COc1ccccc1OCC1SCCN1C(C)=O (stereo not drawn) | 552 mg/kg | 46 mg/kg | – | –
CCOC(=O)CC(=O)N1CCSC1COc1ccccc1OC (stereo not drawn) [MOGUISTEINE] | > 1000 mg/kg | 21 mg/kg | 11 mg/kg | –
COc1ccccc1OCC1N(C(=O)CS(C)(=O)=O)CC[S+]1[O-] (stereo not drawn) | > 1000 mg/kg | – | – | –
CCOC(=O)CCC(=O)N1CCSC1COc1ccccc1OC (stereo not drawn) | > 1000 mg/kg | 24 mg/kg | – | –
COc1ccccc1OCC1SCCN1C(=O)CSC(=O)c1cccnc1 (stereo not drawn) | – | – | – | LD50 [5]: > 1000 mg/kg; inhibition in vivo at 30 mg/kg (Cavia porcellus [6]): < 20%
COc1ccccc1OCC1SCCN1C(=O)CS (stereo not drawn) | – | – | – | inhibition in vivo at 30 mg/kg (Cavia porcellus [3]): < 20%
COc1ccccc1OCC1SCCN1C(=O)CN1CCOCC1.Cl (stereo not drawn) | 612 mg/kg | – | – | inhibition in vivo at 30 mg/kg (Cavia porcellus [3]): < 20%
COc1ccccc1OCC1N(C(=O)CSC(C)=O)CC[S+]1[O-] (stereo not drawn) | – | – | – | LD50 [5]: 620 mg/kg; inhibition in vivo at 30 mg/kg (Cavia porcellus [6]): < 20%
COc1ccccc1OCC1SCCN1C(=O)CSC(=O)CN1CCN(C)CC1 (stereo not drawn) | – | – | – | LD50 [5]: > 1000 mg/kg; inhibition in vivo at 30 mg/kg (Cavia porcellus [6]): < 20%
COc1ccccc1OCC1SCCN1C(=O)C(C)(C)C(=O)O (stereo not drawn) | > 1000 mg/kg | 34 mg/kg | 21 mg/kg | –
COc1ccccc1OCC1SCCN1C(=O)CC(=O)NCc1ccccn1 (stereo not drawn) | – | 26 mg/kg | 64 mg/kg | –
Cl.O=C(O)c1ccc(OCC2SCCN2C(=O)Cn2ccnc2)cc1 (stereo not drawn) | > 1000 mg/kg | – | – | inhibition in vivo at 30 mg/kg (Cavia porcellus [3]): < 20%
COc1ccccc1OCC1SCCN1C(=O)COC(C)=O (stereo not drawn) | > 1000 mg/kg | – | 25 mg/kg | –
COc1ccccc1OCC1NCCS1 (stereo not drawn) | > 1000 mg/kg | – | – | –
COc1ccccc1OCC1SCCN1C(=O)C[S+](C)[O-] (stereo not drawn) | > 1000 mg/kg | 25 mg/kg | 10 mg/kg | –
CC(=O)SCC(=O)N1CCSC1COc1ccccc1C (stereo not drawn) | – | – | – | LD50 [5]: > 1000 mg/kg; inhibition in vivo at 30 mg/kg (Cavia porcellus [6]): < 20%
COc1ccccc1OCC1SCCN1C(=O)CC(=O)NCc1cccnc1.O=C(O)/C=C/C(=O)O (stereo not drawn) | 677 mg/kg | 57 mg/kg | – | –
COc1ccccc1OCC1SCCN1C(=O)CC(=O)N1CCN(C)CC1 (stereo not drawn) | 880 mg/kg | 27 mg/kg | – | –
C=CC(=O)N1CCSC1COc1ccccc1OC (stereo not drawn) | 718 mg/kg | 74 mg/kg | – | –
COc1ccccc1OCC1N(C(=O)C[S+](C)[O-])CC[S+]1[O-] (stereo not drawn) | > 1000 mg/kg | – | – | –
COc1ccccc1OCC1SCCN1C(=O)/C=C/c1ccc(O)c(O)c1 (stereo not drawn) | – | – | – | LD50 [5]: > 1000 mg/kg; inhibition in vivo at 30 mg/kg (Cavia porcellus [6]): < 20%
CNC(=O)CC(=O)N1CCSC1COc1ccccc1OC (stereo not drawn) | > 1000 mg/kg | 21 mg/kg | 22 mg/kg | –
